{
  "source": "ChEMBL document CHEMBL1123247",
  "about": "“Nucleoside conjugates. 7. Synthesis and antitumor activity of 1-beta-D-arabinofuranosylcytosine conjugates of ether lipids” (J Med Chem, 1986)",
  "assay_type_in_all_cases": "functional, Mus musculus",
  "key": {"L1210 [1]": {"tested_on": "L1210", "test": "Antitumor activity against ip implanted L1210 leukemia in mice expressed as active dose range (1-5qd treatment schedule) required to produce increase in life span by >25% was determined; 60-100", "summary_of_the_method": "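DBA/2J mice, groups of 6 (23-28 g), were inoculated ip with 1 × 10^6 L1210 cells on day 0. Dosing was ip from 24 h, in 0.9% NaCl with 0.5% Tween-80 (sonicated solution or suspension). Mice were observed daily until death or day 45. Median survival T/C followed NCI protocols, and ILS = (T/C − 1) × 100. Active range means doses giving ILS ≥25%; optimal dose means greatest ILS.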"}, "L1210 [2]": {"tested_on": "L1210", "test": "Antitumor activity was determined against the ip implanted L1210 leukemia in mice by range in survival days at 40 mg/kg (treatment of 1-5qd schedule) dosage; 24->45", "settings": "route intraperitoneal", "summary_of_the_method": "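DBA/2J mice, 23-28 g, in groups of 6, were inoculated ip with 1×10^6 L1210 cells on day 0. Dosing was ip starting 24 h later on the stated daily schedules. Conjugates were given as sonicated solutions and reference prodrugs as suspensions in 0.9% NaCl with 0.5% Tween-80. Mice were observed daily until death or 45 days. Median survival T/C was calculated from survivors per NCI protocols.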"}, "L1210 [3]": {"tested_on": "L1210", "test": "Antitumor activity against ic implanted L1210 lymphoid leukemia in mice expressed as active dose range (1-5qd treatment schedule) required to produce increase in life span by >25% was determined; Range is 40-80", "summary_of_the_method": "(§1)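 DBA/2J mice, groups of 6 (26-32 g), got 1 × 10^5 L1210 cells ic on day 0. Dosing was ip starting 24 h later, as a sonicated solution or suspension in 0.9% NaCl with 0.5% Tween-80, over a wide dose range. Mice were followed daily until death. Median survival T/C was taken from survivors per NCI protocols, and ILS = (T/C − 1) × 100. Active range means doses giving ILS ≥25%; optimal dose means greatest ILS.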"}, "L1210 [4]": {"tested_on": "L1210", "test": "Antitumor activity against the ic implanted L1210 lymphoid leukemia in mice (1,5,9qd treatment schedule) required to produce greatest increase in life span was determined", "summary_of_the_method": "as §1"}, "L1210 [5]": {"tested_on": "L1210", "test": "Antitumor activity was determined against the ip implanted L1210 leukemia in mice by 45-day survivors in mice at 200 mg/kg (treatment of 1-5qd schedule) dosage", "settings": "route intraperitoneal", "summary_of_the_method": "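DBA/2J mice in groups of 6 (wt 23-28 g) were inoculated ip with 1×10^6 L1210 cells on day 0. Dosing was ip from 24 h, in 0.9% NaCl with 0.5% Tween-80 (conjugates sonicated), across a range of doses. Mice were observed daily until death or 45 days. Median T/C was computed from survivors per NCI protocols, and ILS = (T/C − 1)×100.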"}, "L1210 [6]": {"tested_on": "L1210", "test": "Antitumor activity was determined against the ic implanted L1210 lymphoid leukemia in mice by range in survival days at 100 mg/kg (treatment of 1-9qd schedule) dosage; Range is 11-18"}, "P388": {"tested_on": "P388", "test": "Antitumor activity was determined against the ip implanted P388 leukemia in mice by percent median survival rate (treated/control) at 500 mg/kg (treatment of 1qd schedule) dosage; 15.0/11.0", "settings": "route intraperitoneal"}},
  "data": [
    {"smiles": "CCCCCCCCCCCCCCCCCCOCC(COP(=O)(O)OP(=O)(O)OC[C@H]1O[C@@H](n2ccc(N)nc2=O)[C@@H](O)[C@@H]1O)OC(=O)CCCCCCCCCCCCCCC", "note": "(mixture of isomers)", "values": [
      {"measurement": "Active dose range", "setting": "L1210 [1]", "result": 60, "unit": "mg/kg/day"}
    ]},
    {"smiles": "CCCCCCCCCCCCCCCC(=O)OC[C@H](COP(=O)(O)OP(=O)(O)OC[C@H]1O[C@@H](n2ccc(N)nc2=O)[C@@H](O)[C@@H]1O)OC(=O)CCCCCCCCCCCCCCC", "values": [
      {"measurement": "Range", "setting": "L1210 [2]", "result": 24},
      {"measurement": "Active dose range", "setting": "L1210 [3]", "result": 40, "unit": "mg/kg/day"},
      {"measurement": "Optimal dose", "setting": "L1210 [4]", "result": 133, "unit": "mg"}
    ]},
    {"smiles": "Nc1ccn([C@@H]2O[C@H](CO)[C@@H](O)[C@@H]2O)c(=O)n1", "note": "[CYTARABINE]", "values": [
      {"measurement": "Survivors", "setting": "L1210 [5]", "result": 0},
      {"measurement": "Range", "setting": "L1210 [6]", "result": 11},
      {"measurement": "T/C", "setting": "P388", "result": 15, "unit": "%"}
    ]}
  ]
}
